Experimental data published in ChEMBL document CHEMBL4513216, “Probing the Open Global Health Chemical Diversity Library for Multistage-Active Starting Points for Next-Generation Antimalarials” (ACS Infect Dis, 2020).

Assay: Toxicity liver stage against HepG2, at 10uM
Type: cell-based
Design: test concentration 10 uM, cell line HepG2-A16-CD81EGFP
Settings: human, HepG2-A16-CD81EGFP cells; read-out: INHIBITION
Procedure, shortened: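 Uninfected HepG2-A16-CD81EGFP cells, 3 × 10^3 per well, 1536-well, plated on prespotted compound at 10 μM final, parasite-free screening media added to match infected plates; puromycin 10 μM positive, DMSO 0.5% negative; run in parallel with 48 h PbLuc assay at 37 °C, 5% CO2; viability by CellTiter-Glo luminescence, normalized to controls.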

| Compound | cytotoxicity at 10 µM |
| --- | --- |
| Cc1ccnc(NC(=O)c2ccc(Br)o2)c1 | -10.5% |
| COCC(=O)Nc1ccc(-c2noc([C@@H]3CCCN3)n2)cn1 | -1.16% |
| CC(C)NC(=O)NC[C@H]1OC[C@@H](NCc2ccncc2)[C@@H]1O | -4.07% |
| C[C@@H](NC(=O)c1cccn1C)c1c(-c2ccc(Cl)cc2)noc1C(=O)O | 3% |
| COCCn1cc(CC(=O)Nc2nc3c(s2)CCC3)c2ccccc21 | 32.8% |
| CC(C)(C)S(=O)(=O)c1ccc(N2CCN(c3ccccn3)CC2)nn1 | -3.3% |
| COc1ccc(C[C@H]2CNCC[C@@H]2OCC2CC2)cc1 | -1.24% |
| CCOCC(=O)N1CCC2(CC1)CN(Cc1cccnc1)C(=O)CO2 | -0.125% |
| O=C(NC1CCC1)C1CCC2(CN(C(=O)c3ccco3)C2)O1 (stereo unspecified) | -144% |
| Cc1ccoc1C(=O)N1CCc2ncnc(-c3cnn(C)c3)c2CC1 | 16.9% |
| Cn1cc(-c2cnc(N3CCOCC3)nc2)cc1C(=O)N1CCCC1 | -10.6% |
| Cc1cccc(C(=O)Oc2cc(=O)n3cccc(C)c3n2)c1 | 1.11% |
| COc1cc(CCO)c(OC)c2c1OCO2 | -5.6% |
| O=C(NC1CCCC1)c1cc(Sc2ncccn2)ccn1 | -12.3% |
| COCCNC(=O)Cn1c(-c2ccco2)cc2cccnc21 | -5.09% |
| Nc1nccnc1C1CN(C(=O)COc2cccnc2)CCO1 (stereo unspecified) | -1.83% |
| COCCNc1nnc(-c2ccccn2)s1 | 6.1% |
| Clc1ccc(CN(CCN2CCOCC2)Cc2cccnc2)c(Cl)c1 | -4.25% |
| Cc1cc(C)n(CCCC(=O)N2CCc3ncc(Cl)cc3C2)n1 | -25.3% |
| CN(CC1(O)CCCN(c2ccccn2)C1)C(=O)CC1CCOCC1 (stereo unspecified) | -5.44% |
| CC(NC(=O)c1cnccn1)c1nnc2ccccn12 (stereo unspecified) | 5.1% |
| CC1(C)COCCN1C(=O)CCc1nc(-c2ccc(Cl)cc2)no1 | 25.4% |
| CCCc1c(C(=O)N2CCN(c3ncccn3)CC2)cnn1C | 3.38% |

| Compound | cytotoxicity at 10 µM |
| --- | --- |
| O=C(CNc1nc(C2CC2)ns1)N1CCc2sccc2C1 | 17.3% |
| Cc1ncncc1C(=O)N1CCCN(Cc2nccn2C(C)C)CC1 | 5.79% |
| CCN(Cc1ccco1)C(=O)C1=NN(c2ccccc2)C(=O)CN1 | 6.35% |
| CCN(CC(C)C#N)C(=O)CNc1ccc(F)c(C)c1 (stereo unspecified) | 17.5% |
| Cc1nnc(NC(=O)N2CCC(N3CCCCC3)CC2)s1 | 7.15% |
| CS(=O)(=O)c1cccc(S(=O)(=O)NC(=O)c2cscn2)c1 | 1.33% |
| COCCN(CCOC)C(=O)c1ccn(-c2ccccc2Cl)n1 | -1.59% |
| CCOC(=O)N(C)C1CCN(Cc2ccsc2)CC1 | -0.572% |
| CCc1nnc2n1CCN(C(=O)C(C)Oc1ccc(C#N)cc1)C2 (stereo unspecified) | -7.04% |
| CCN(CC)C(=O)CS(=O)(=O)c1cc(OC)c(OC)cc1C | -2.58% |
| CCn1ccnc1CN1CCN(c2ncnc3ccsc23)CC1 | 5.39% |
| CC(NC(=O)NCc1cccc(CN2CCCC2)c1)c1nccs1 (stereo unspecified) | -7.43% |
| COc1ncccc1CNC(=O)c1c[nH]c(=O)c(Br)c1 | -2.62% |
| Cc1noc(-c2cccnc2N2CCOC(C)(c3cnn(C)c3)C2)n1 (stereo unspecified) | 4.08% |
| O=C(N1CCN(CCO)CC1)C1(O)Cc2ccccc2C1 | -2.92% |
| Cc1nonc1NC(=O)C1SCCc2sccc21 (stereo unspecified) | -2.82% |
| CC(C)(C)OC(=O)NCC1CCCCN1Cc1cccc(C(N)=O)c1 (stereo unspecified) | -2.27% |
| Cn1nc2c(cc1=O)CN(CC(=O)Nc1nncs1)CC2 | -9.55% |
| CC(C)NC(=O)CCNC(=O)Nc1cccc(-c2nccn2C)c1 | -1.39% |
| C1CN(c2nc(C3CC3)ns2)CCS1 | -11.6% |
| Cc1csc(C2CCCCN2C(=O)Cn2cncn2)n1 (stereo unspecified) | -0.0679% |
| Cc1cccn2cc(CN3CCCC(c4noc(C5CC5)n4)C3)nc12 (stereo unspecified) | 2.29% |
| CN(Cc1ccco1)C(=O)NCC(c1cccs1)N(C)C (stereo unspecified) | 4.38% |

| Compound | cytotoxicity at 10 µM |
| --- | --- |
| CS(=O)(=O)NCC1CCCCN1C(=O)c1ccc(Br)s1 (stereo unspecified) | 1.58% |
| CNC(=O)NC(C)c1nc(-c2ccccc2)c[nH]1 (stereo unspecified) | 0.995% |
| CC(C)CC(C(=O)N(C)Cc1ncnn1C)N1CCCCC1=O (stereo unspecified) | -0.159% |
| O=c1[nH]nc(CNc2ncc(Br)cn2)[nH]1 | -5.12% |
| CC(=O)c1cc(C(=O)NC2(c3ccccc3)CCC2)n(C)c1 | -11.7% |
| NC(=O)N1CCCN(C(=O)Nc2cc(-n3cccc3)ccc2F)CC1 | -2.09% |
| CCC(C)NC(=O)CS(=O)(=O)Cc1cc(C)ccc1C (stereo unspecified) | -3.06% |
| CC(=O)N(C)Cc1cccc(NC(=O)N(C)Cc2nccs2)c1 | -6.77% |
| CN1CC(C(=O)NCCc2ccc(F)c(Br)c2)CC1=O (stereo unspecified) | 3.57% |
| CC(C)CNC(=O)CSc1nnc(OC(C)C)s1 | 1.97% |
| CCCn1ccc2cc(NC(=O)NCCn3cnnc3CC)ccc21 | 2.47% |
| Cc1nn(CCO)c(C)c1CNC1CCC(C)(C)c2ccccc21 (stereo unspecified) | -3.34% |
| NC(=O)c1cncc(N2CCN(Cc3cccc4nsnc34)CC2)n1 | 8.15% |
| COc1ccc(CCC2CCCN(C(=O)CCc3cc(O)no3)C2)cc1 (stereo unspecified) | -3.66% |
| Cc1cc(C)c(-n2cc(CCO)cn2)cc1C | 0.334% |
| COc1ccccc1[C@@H]1CN(Cc2c(C)noc2C)C[C@H]1C(=O)O | -9.94% |
| Clc1cc(NCc2ccncc2)nc2[nH]ccc12 | 6.58% |
| CC(C)N1CCCC(C(=O)NCc2noc(Cc3ccccc3)n2)C1 (stereo unspecified) | -1.49% |
| CN(Cc1cnccn1)CC1CCOc2ccccc2C1 (stereo unspecified) | -3.75% |
| c1ccc2sc(N3CCCC4(CCOC4)C3)nc2c1 (stereo unspecified) | -5.08% |
| Cc1ccccc1[C@@H]1CN(CCCS(=O)(=O)N(C)C)C[C@H]1C(=O)O | -5.51% |
| COc1ccccc1CN1C(=O)O[C@@H]2CN(Cc3cccc(C)n3)C[C@@H]21 | 2.64% |
| CN(C)C(=O)c1ccc2c(c1)N(C)C(CC(=O)NCCOCCO)CO2 (stereo unspecified) | -7.96% |

| Compound | cytotoxicity at 10 µM |
| --- | --- |
| Cc1nccc(-c2ccccc2)c1C(=O)N1CCC2(CC(=O)NC2=O)C1 (stereo unspecified) | -2.12% |
| CCn1cc(C(=O)N2CCCC3(CCC(=O)N(CCC(C)C)C3)C2)cn1 (stereo unspecified) | -1.19% |
| Cc1n[nH]c(C)c1CC(=O)N1CCCN(C)C2(CCN(C)CC2)C1 | 11.7% |
| COc1ccc(OCc2nc(C(=O)N3CCC(NC(C)=O)C3)co2)cc1 (stereo unspecified) | -1.21% |
| CN(Cc1noc2c1CCCC2)C(=O)CN1C(=O)COc2ccccc21 | -55.1% |
| O=C(O)C1(O)CCN(c2ccnc3c(C(F)(F)F)cccc23)CC1 | 5.56% |
| COc1ccc([C@@H]2CN(c3cc(C(=O)O)ccn3)C[C@H]2N(C)C)cc1 | 10.3% |
| CCC1c2cccn2CCN1C(=O)c1ccno1 (stereo unspecified) | -8.58% |
| COc1ncccc1NC(=O)N(Cc1ccccn1)C1CC1 | 9.11% |
| Cc1ccccc1CN(C)C(=O)CN1CCCC(Cn2cncn2)C1 (stereo unspecified) | -2.87% |
| Cc1cc(CN(C)CC(c2cccs2)N2CCOCC2)on1 (stereo unspecified) | 0.049% |
| Cc1nc(C)n(CC2CCCN(Cc3ccc4c(c3)OCCO4)C2)n1 (stereo unspecified) | -18.9% |
| O=C(NCc1nn(-c2ccccc2)c2c1CCC2)N1CCCC(O)C1 (stereo unspecified) | -10.2% |
| Cc1cnn(CCNCc2nc(-c3ccccn3)no2)c1 | -8% |
| Cn1c(CN2CCCC(c3noc(C4CC4)n3)C2)cc(=O)n(C)c1=O (stereo unspecified) | -11.2% |
| CC(C)c1ccc(OCC(=O)N2CCOCC2c2ncon2)cc1 (stereo unspecified) | -9.01% |
| O=C(NCCOC1CCCC1)c1ccc(-c2ccco2)[nH]c1=O | -20% |
| CN1CCC/C1=N\S(=O)(=O)c1ccc(NC(=O)c2ccsc2)cc1 | 6.49% |
| Cc1ccc(S(=O)(=O)NCc2cccc(C(=O)N3CCCC3)c2)cc1F | -14.5% |
| COc1cccc(COCC(=O)N2CCCC2Cn2cccn2)c1 (stereo unspecified) | -0.153% |
| c1ccc2oc(CN3CCOC(Cn4cccn4)C3)nc2c1 (stereo unspecified) | -18.2% |
| CCc1nc(C)c(C(=O)N2CCCN(Cc3cnn(C)c3)CC2)s1 | -2.41% |
| CC(C)(C)NCc1ccc(OCc2ccc3c(c2)OCCO3)cc1 | 1.99% |

| Compound | cytotoxicity at 10 µM |
| --- | --- |
| CNC(=O)[C@@H](c1ccccc1F)N1CCC[C@H]1C(=O)NC1CCCC1 | 0.344% |
| CC(C)OCCCN(Cc1cnn(C)c1)Cc1ccccn1 | 1.24% |
| COCC(=O)N1CCN(Cc2cccnc2)c2ncccc2C1 | 10.2% |
| O=C(NCc1cccnc1)C1=NOC2(CCN(C(=O)N3CCCC3)C2)C1 (stereo unspecified) | -4.8% |
| COc1cccc(CN2CCC3(CC2)CCN(C(=O)[C@@H]2CCCO2)C3)c1 | 0.523% |
| CC(=O)N1Cc2nccn2CC(CNC(=O)c2cccnc2)C1 (stereo unspecified) | -146% |
| c1cncc(-c2ncnc3c2CCN(Cc2cccs2)CC3)c1 | 19.9% |
| Cc1cnc(N2CCCC3(CCN(Cc4csc(C)n4)C3=O)C2)nc1 (stereo unspecified) | -5.15% |
| O=C(C1CCC1)N1CCO[C@H]2[C@H](OCCCn3cccn3)CC[C@@H]21 | 16.7% |
| O=C(NC1CC1)[C@@H]1CCO[C@@H]2CCN(C3CCOCC3)C[C@H]21 | -9.99% |
| CCc1ncnc2c1CCN(C(=O)c1ccncc1F)CC2 | -88.5% |
| O=C(NCc1cccs1)[C@H]1CC[C@@H]2[C@@H](CCN2c2ncccn2)O1 | -24.2% |
| Cn1nnc2c1CCN(Cc1ccco1)C2COCc1ccccc1 (stereo unspecified) | -133% |
| CNCC(=O)N1CC(c2cc(Nc3nc(C)cs3)nc(C)n2)C1 | -21.2% |
| CC(C)CCN1C[C@@H]2OCCN(c3ncc(F)cn3)[C@@H]2C1 | 4.91% |
| CN(C)C1COC2(CCN(Cc3ccc4c(c3)OCO4)CC2)C1 (stereo unspecified) | -5.19% |
| Cc1ncsc1CN1C[C@@H]2COC[C@]2(CNC(=O)c2ccccc2)C1 | -2.39% |
| COCC1CC2(CCN(Cc3nccn3C)CC2)CN1c1ncccn1 (stereo unspecified) | 5.1% |
| Cc1cccc(C(=O)N2C[C@@H]3C(CC(=O)NC(C)C)[C@@H]3C2)n1 (stereo partly specified) | -3.69% |
